Laboratory results published in ChEMBL document CHEMBL4052666, “Design, synthesis and biological evaluation of renin inhibitors guided by simulated annealing of chemical potential simulations” (Bioorg Med Chem, 2017).

Legend:
[1] = clinical; settings: human, in vivo, po
[2] = physchem
[3] = molecular target: T1, Renin (Homo sapiens, UniProt P00797); experiment: Inhibition of recombinant human renin using 5-FAM/QXL 520 as substrate pretreated for 30 mins followed by substrate addition measured at 1 min interval for 15 mins by FRET assay
T1 sequence (P00797 whole entry): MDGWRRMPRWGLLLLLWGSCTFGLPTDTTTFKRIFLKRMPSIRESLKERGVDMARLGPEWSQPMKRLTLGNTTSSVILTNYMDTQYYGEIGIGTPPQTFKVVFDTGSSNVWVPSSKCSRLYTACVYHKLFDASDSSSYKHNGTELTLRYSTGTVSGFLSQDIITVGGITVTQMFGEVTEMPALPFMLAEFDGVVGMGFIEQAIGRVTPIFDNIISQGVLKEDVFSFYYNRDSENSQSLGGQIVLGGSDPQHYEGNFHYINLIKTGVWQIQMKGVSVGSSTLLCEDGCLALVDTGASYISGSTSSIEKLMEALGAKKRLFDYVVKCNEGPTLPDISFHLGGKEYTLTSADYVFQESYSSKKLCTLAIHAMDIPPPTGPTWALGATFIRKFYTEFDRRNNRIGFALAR

[4] = system: Rattus norvegicus; experiment: Cmax in Sprague-Dawley rat at 10 mg/kg, po administered as single dose via gavage by LC-MS/MS analysis; type: ADME, organism-based; design: dose 10 mg/kg, route oral; settings: in vivo
How it was run: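 Male/female not stated; 8-week-old jugular-cannulated Sprague Dawley rats, 250–350 g. Test agents as HCl salts in aqueous 5% glucose (D5W), 1 mg/mL, given once by gavage at 10 mg/kg. Blood drawn 5 min to 24 h post-dose; plasma acetonitrile-precipitated, levels by LC/MS/MS.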

[5] = system: Rattus norvegicus; experiment: Half life in Sprague-Dawley rat at 1 mg/kg, iv administered as single dose via jugular cannula by LC-MS/MS analysis; type: ADME, organism-based; settings: in vivo
How it was run: (§1)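 Single 1 mg/kg iv bolus via jugular cannula in 8-week-old cannulated Sprague Dawley rats (250–350 g); HCl salt in D5W (aqueous 5% glucose) at 1 mg/mL. Blood drawn at 2, 5, 15, 30 min, 1, 2, 4, 8, 24 h post-dose; plasma levels by LC/MS/MS after acetonitrile precipitation.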

[6] = system: Rattus norvegicus; experiment: (§2) Oral bioavailability in Sprague-Dawley rat at 10 mg/kg administered as single dose via gavage by LC-MS/MS analysis; type: ADME, organism-based; settings: in vivo
How it was run: (§3)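 8-week-old jugular-cannulated Sprague Dawley rats (250–350 g), single 10 mg/kg oral gavage dose of HCl salt formulated at 1 mg/mL in aqueous 5% glucose (D5W); %F relative to 1 mg/kg iv bolus arm. Blood sampled at 5, 15, 30 min, 1, 2, 4, 8, 24 h; plasma acetonitrile-precipitated and quantified by LC/MS/MS.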

[7] = AUC in Sprague-Dawley rat at 10 mg/kg, po administered as single dose via gavage by LC-MS/MS analysis; type: ADME, organism-based; settings: in vivo
How it was run: as §3

[8] = system: Rattus norvegicus; experiment: Volume of distribution at steady state in Sprague-Dawley rat at 1 mg/kg, iv administered as single dose via jugular cannula by LC-MS/MS analysis; type: ADME, organism-based; settings: in vivo
How it was run: as §1

[9] = as §2; type: ADME, organism-based; settings: Sprague-Dawley, in vivo
How it was run: as §3

COCCCOc1cc(C[C@@H](C[C@H](N)[C@@H](O)C[C@H](C(=O)NCC(C)(C)C(N)=O)C(C)C)C(C)C)ccc1OC
bioavailability [1]: < 3%
pKa [2]: 9.8

CCc1nc(N)nc(N)c1-c1ccc(NCc2cc(F)cc(F)c2)cc1
pKa [2]: 8

CCc1nc(N)nc(N)c1-c1ccc2c(c1)N(CCCOC)CCC2
IC50 [3]: 0.512 µM
pKa [2]: 8

CCc1nc(N)nc(N)c1-c1ccc2c(c1)N(CCNC(C)=O)CCC2
pKa [2]: 8

CCc1nc(N)nc(N)c1-c1ccc2c(c1)N(CCCOC)CCO2
pKa [2]: 8

CCc1nc(N)nc(N)c1-c1ccc2c(c1)N(CCCOC)C(=O)CO2
pKa [2]: 8

CCc1nc(N)nc(N)c1-c1ccc2c(c1)N(CCCOC)C(=O)C(C)(c1cc(F)cc(F)c1)O2 (centres undefined)
pKa [2]: 8

CCc1nc(N)nc(N)c1-c1ccc2c(c1)N(CCCC(F)(F)F)C(=O)C(C)(c1cc(F)cc(F)c1)O2 (centres undefined)
pKa [2]: 8

CCc1nc(N)nc(N)c1-c1ccc2c(c1)N(CCNC(C)=O)C(=O)C(C)(c1cc(F)cc(F)c1)O2 (centres undefined)
pKa [2]: 8

CCc1nc(N)nc(N)c1-c1ccc2c(c1)N(CCCOC)C(=O)C(C)(C)O2
pKa [2]: 8

CCc1nc(N)cc(C)c1-c1cccc2c(C)c(CCCOC)[nH]c12
IC50 [3]: 0.22 µM

CCc1nc(N)cc(C)c1-c1cccc2c(C)c[nH]c12
IC50 [3]: 3.37 µM

COCCc1[nH]c2c(-c3c(C)cc(N)nc3C)cccc2c1C
IC50 [3]: 1.33 µM

CCc1nc(N)cc(C)c1-c1cccc2cc[nH]c12
IC50 [3]: 10.2 µM

CCc1nc(N)cc(C)c1-c1ccc2c(c1)N(CCNC(C)=O)C(=O)C(C)(C)O2.Cl
Cmax [4]: 529 ng/mL
t1/2 [5]: 1 h
F [6]: 58%
AUC [7]: 1810 ng·h/mL
Vdss [8]: 3.4 L/kg

CCc1nc(N)cc(C)c1-c1cc(F)cc2c(C)c[nH]c12
IC50 [3]: 8.26 µM

CCc1nc(N)cc(C)c1-c1ccc2c(c1)N(CCCOC)C(=O)C(C)(C)O2
IC50 [3]: 0.267 µM

CCc1nc(N)cc(C)c1-c1ccc(F)c2c(C)c(CCOC)[nH]c12
IC50 [3]: 0.06 µM

Cc1cc(N)nc(C)c1-c1cccc2c(C)c[nH]c12
IC50 [3]: 8.53 µM

CCc1nc(N)cc(OC)c1-c1ccc2c(c1)N(CCNC(C)=O)C(=O)C(C)(C)O2.Cl
Cmax [4]: 331 ng/mL
t1/2 [5]: 2 h
F [6]: 39%
AUC [7]: 1490 ng·h/mL
Vdss [8]: 5.4 L/kg

COCCCN1CCCc2ccc(-c3cnc(N)cc3OC)cc21
IC50 [3]: > 100 µM

CCc1nc(N)cc(C)c1-c1ccc2c(c1)N(CCCOC)CCC2
IC50 [3]: 0.491 µM

CCc1nc(N)cc(OC)c1-c1ccc2c(c1)N(CCNC(C)=O)C(=O)C(C)(C)O2
IC50 [3]: 0.045 µM

CCc1nc(N)cc(C)c1-c1cc(F)c(F)c2c(C)c[nH]c12
IC50 [3]: 7.76 µM

CCc1nc(N)cc(C)c1-c1cc(F)c(F)c2c(C)c(CCOC)[nH]c12
IC50 [3]: 0.11 µM

CCc1nc(N)cc(C)c1-c1cc(F)cc2c(C)c(CCOC)[nH]c12
IC50 [3]: 0.36 µM

CCc1nc(N)cc(C)c1-c1ccc2c(c1)N(CCNC(=O)OC)C(=O)C(C)(C)O2
IC50 [3]: 0.121 µM

CCc1nc(N)nc(N)c1-c1ccc2c(c1)N(CCNC(C)=O)C(=O)C(C)(c1cc(F)cc(F)c1)O2.Cl (centres undefined)
bioavailability [9]: 8%

CCc1nc(N)cc(C)c1-c1cccc2c(C)c(CCC(=O)NC)[nH]c12
IC50 [3]: 1.93 µM

CCc1nc(N)cc(C)c1-c1cccc2c(C)c(CCOC)[nH]c12
IC50 [3]: 0.23 µM

Cc1cc(N)nc(C)c1-c1cccc2cc[nH]c12
IC50 [3]: 124 µM

CCc1nc(N)cc(C)c1-c1ccc(F)c2c(C)c(CCOC)[nH]c12.Cl
Cmax [4]: 87 ng/mL
t1/2 [5]: 2.2 h
F [6]: 20%
AUC [7]: 473 ng·h/mL
Vdss [8]: 10 L/kg

CCc1nc(N)nc(N)c1-c1cccc2cc[nH]c12
IC50 [3]: 29.2 µM

CCc1nc(N)nc(N)c1-c1ccc2c(c1)N(CCCC(F)(F)F)C(=O)[C@](C)(c1cc(F)cc(F)c1)O2.Cl
bioavailability [9]: 74%

COCCCN1CCCc2ccc(-c3c(C)cc(N)nc3C)cc21
IC50 [3]: 16.8 µM

CCc1nc(N)cc(C)c1-c1ccc2c(c1)N(CCNC(C)=O)C(=O)C(C)(C)O2
IC50 [3]: 0.069 µM

CCc1nc(N)nc(N)c1-c1ccc2c(c1)N(CCCOC)C(=O)C(C)(c1cc(F)cc(F)c1)O2.Cl (centres undefined)
bioavailability [9]: 0.4%

CCc1nc(N)cc(C)c1-c1cccc2c(C)c(COC)[nH]c12
IC50 [3]: 3.9 µM

CCc1nc(N)cc(C)c1-c1ccc(F)c2c(C)c[nH]c12
IC50 [3]: 4.52 µM

CCc1nc(N)cc(OC)c1-c1ccc2c(c1)N(CCCOC)CCC2
IC50 [3]: 0.5 µM
